{"source": "ChEMBL document CHEMBL1649340", "about": "“Sesquiterpene coumarins from Ferula gumosa” (J Nat Prod, 2010)", "type_in_all_cases": "functional, cell-based", "key": {"[1]": {"system": "M14", "experiment": "Cytotoxicity against human M14 cells after 48 hrs by MTT assay", "in_short": "(§1)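 Adherent lines from ATCC, grown in DMEM with 2 mM L-glutamine, 10% heat-inactivated FBS and 1% pen/strep, used for up to 10 passages. 3 × 10^3 cells were seeded per well and left overnight at 37 °C in 5% CO2. Serial dilutions (1-50 µM) were added for 48 h. MTT (5 mg/mL stock) was added for 3 h, then solubilised in 50% DMF/20% SDS at pH 4.5. OD was read at 620 nm, with viability given as % of 0.1% DMSO controls.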"}, "[2]": {"system": "MCF7", "experiment": "Cytotoxicity against human MCF7 cells after 48 hrs by MTT assay", "in_short": "as §1"}, "[3]": {"system": "T98G", "experiment": "Cytotoxicity against human T98G cells after 48 hrs by MTT assay", "in_short": "as §1"}, "[4]": {"system": "A549", "experiment": "Cytotoxicity against human A549 cells after 48 hrs by MTT assay", "in_short": "as §1"}, "[5]": {"system": "SAOS-2", "experiment": "Cytotoxicity against human Saos2 cells after 48 hrs by MTT assay", "in_short": "as §1"}, "[6]": {"system": "FRO", "experiment": "(§2) Cytotoxicity against human FRO cells after 48 hrs by MTT assay", "in_short": "as §1"}, "[7]": {"system": "U-937", "experiment": "Cytotoxicity against human U937 cells after 48 hrs by MTT assay", "in_short": "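U937 cells were grown in RPMI with 2 mM L-glutamine, 10% FBS and 1% pen/strep, for no more than 10 passages. 3 × 10^3 cells per well were plated and incubated overnight at 37 °C in 5% CO2, then exposed to serial dilutions (1-50 µM) for 48 h. MTT (5 mg/mL stock) was added for 3 h, followed by lysis in 50% DMF/20% SDS at pH 4.5. OD was read at 620 nm, and viability was expressed against 0.1% DMSO controls.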"}, "[8]": {"experiment": "as §2", "in_short": "as §1"}}, "note": "Active and inactive are the calls of the source. The calls are words filed in the database; no cut-off is given here.", "data": [{"smiles": "C=C1C[C@@H](O[C@@H]2O[C@H](CO)[C@@H](O)[C@H](O)[C@H]2O)[C@@H]2C(C)(C)[C@@H](O)CC[C@@]2(C)[C@@H]1COc1ccc2ccc(=O)oc2c1", "values": [{"measurement": "Activity", "setting": "[1]", "result": "inactive"}, {"measurement": "Activity", "setting": "[2]", "result": "inactive"}, {"measurement": "Activity", "setting": "[3]", "result": "inactive"}, {"measurement": "Activity", "setting": "[4]", "result": "inactive"}, {"measurement": "Activity", "setting": "[5]", "result": "inactive"}, {"measurement": "Activity", "setting": "[6]", "result": "inactive"}, {"measurement": "Activity", "setting": "[7]", "result": "inactive"}]}, {"smiles": "CC1(C)[C@H](O)CC[C@]2(C)[C@@H]1C=C[C@](C)(O)[C@H]2COc1ccc2ccc(=O)oc2c1", "values": [{"measurement": "Activity", "setting": "[1]", "result": "inactive"}, {"measurement": "Activity", "setting": "[2]", "result": "inactive"}, {"measurement": "Activity", "setting": "[3]", "result": "inactive"}, {"measurement": "Activity", "setting": "[4]", "result": "inactive"}, {"measurement": "Activity", "setting": "[5]", "result": "inactive"}, {"measurement": "Activity", "setting": "[6]", "result": "inactive"}, {"measurement": "Activity", "setting": "[7]", "result": "inactive"}]}, {"smiles": "C=C1C[C@@H](O[C@@H]2O[C@H](CO)[C@@H](O)[C@H](O)[C@H]2O)[C@@H]2C(C)(C)[C@H](O)CC[C@@]2(C)[C@@H]1COc1ccc2ccc(=O)oc2c1", "values": [{"measurement": "Activity", "setting": "[1]", "result": "inactive"}, {"measurement": "Activity", "setting": "[2]", "result": "inactive"}, {"measurement": "Activity", "setting": "[3]", "result": "inactive"}, {"measurement": "Activity", "setting": "[4]", "result": "inactive"}, {"measurement": "Activity", "setting": "[5]", "result": "inactive"}, {"measurement": "Activity", "setting": "[6]", "result": "inactive"}, {"measurement": "Activity", "setting": "[7]", "result": "inactive"}]}, {"smiles": "CC1=CC[C@@H]2C(C)(C)[C@H](O)CC[C@@]2(C)[C@@H]1COc1ccc2ccc(=O)oc2c1", "note": "[FESELOL]", "values": [{"measurement": "IC50", "setting": "[1]; M14, 48 h", "result": "> 10", "unit": "µM"}, {"measurement": "IC50", "setting": "[2]; MCF7, 48 h", "result": "> 10", "unit": "µM"}, {"measurement": "IC50", "setting": "[3]", "result": "> 10", "unit": "µM"}, {"measurement": "IC50", "setting": "[4]; A549, 48 h", "result": "> 10", "unit": "µM"}, {"measurement": "IC50", "setting": "[5]; SAOS-2, 48 h", "result": "> 10", "unit": "µM"}, {"measurement": "IC50", "setting": "[8]", "result": "> 10", "unit": "µM"}, {"measurement": "IC50", "setting": "[7]; U-937, 48 h", "result": 8, "unit": "µM"}]}, {"smiles": "C=C1C[C@@H](O[C@@H]2O[C@H](CO[C@@H]3OC[C@](O)(CO)[C@H]3O)[C@@H](O)[C@H](O)[C@H]2O)[C@@H]2C(C)(C)[C@H](O)CC[C@@]2(C)[C@@H]1COc1ccc2ccc(=O)oc2c1", "values": [{"measurement": "Activity", "setting": "[1]", "result": "inactive"}, {"measurement": "Activity", "setting": "[2]", "result": "inactive"}, {"measurement": "Activity", "setting": "[3]", "result": "inactive"}, {"measurement": "Activity", "setting": "[4]", "result": "inactive"}, {"measurement": "Activity", "setting": "[5]", "result": "inactive"}, {"measurement": "Activity", "setting": "[6]", "result": "inactive"}, {"measurement": "Activity", "setting": "[7]", "result": "inactive"}]}]}
